According to ChEMBL document CHEMBL1122264, “Synthesis and biological properties of thiophene ring analogues of mianserin” (J Med Chem, 1983):
Blank lines part the entries; values can stand above or below the compound they belong to. Activity calls are given as the source filed them.

Tests used:
[1] = (§1) In vitro antihistamine activity, by activation of guinea pig cerebral cortex adenylate cyclase by histamine mediated by both H1 and H2 receptors; format: functional, tissue-based, Cavia porcellus
Outline: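 Adenylate cyclase preparation from guinea pig cerebral cortex, activated by histamine (acting via H1 + H2 receptors). Percent inhibition is measured in triplicate over a wide concentration range, and IC50 is calculated from those data. Psychoyos procedure.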

Histamine H2 receptor = Histamine H2 receptor (Cavia porcellus, UniProt P47747); assay: In vitro antihistamine activity by activation of 4-methylhistamine mediated by Histamine H2 receptor; format: functional
Chain of Histamine H2 receptor (P47747 whole entry): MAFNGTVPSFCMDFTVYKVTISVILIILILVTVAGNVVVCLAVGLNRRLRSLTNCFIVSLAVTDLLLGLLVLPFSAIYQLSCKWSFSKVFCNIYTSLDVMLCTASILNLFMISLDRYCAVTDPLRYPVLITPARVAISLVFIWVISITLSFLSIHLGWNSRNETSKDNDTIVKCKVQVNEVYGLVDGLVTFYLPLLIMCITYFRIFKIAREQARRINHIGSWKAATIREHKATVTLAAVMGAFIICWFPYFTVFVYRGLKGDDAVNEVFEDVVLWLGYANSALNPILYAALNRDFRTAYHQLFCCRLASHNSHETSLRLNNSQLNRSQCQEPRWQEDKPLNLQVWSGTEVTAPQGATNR

Mus musculus [2] = assay: Central presynaptic alpha-blockade using [3H]rauwolscine (injected iv 20 min later and the mice were sacrificed at 35 min) (in vivo);value ranges between (1.2-5.9); format: functional; settings: read-out: ID50 (the source's name)
Outline: (§2)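 Mice get test drug or vehicle ip at zero time, then [3H]rauwolscine iv 20 min later, and are sacrificed at 35 min. Displacement is measured in mouse forebrain. […] ID50 and 95% confidence limits follow the Granat method.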

Mus musculus [3] = assay: In vivo Antagonism (ip) of 0.1 mg/kg clonidine-induced analgesia (po) determined in phenylquinone-induced writhing assay at 10 mg/kg dose; the ratio being 4/10; format: functional, organism-based
Outline: (§3)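 Male mice (18–22 g) receive the test substance ip, then clonidine 0.1 mg/kg po 30 min later. Phenylquinone is given ip 20 min after clonidine. Mice writhing 5–15 min after phenylquinone count as reactors. The result is the number of mice, out of n = 10 per experiment, in which clonidine analgesia is reversed.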

[4] = molecular target: T1, Cerebral cortex alpha adrenergic receptor (Bos taurus, UniProt Q28838+P18130); assay: In vitro binding affinity towards alpha-adrenoceptor of calf cortex membrane Site B using [3H]-clonidine
T1 sequence (Q28838 whole entry): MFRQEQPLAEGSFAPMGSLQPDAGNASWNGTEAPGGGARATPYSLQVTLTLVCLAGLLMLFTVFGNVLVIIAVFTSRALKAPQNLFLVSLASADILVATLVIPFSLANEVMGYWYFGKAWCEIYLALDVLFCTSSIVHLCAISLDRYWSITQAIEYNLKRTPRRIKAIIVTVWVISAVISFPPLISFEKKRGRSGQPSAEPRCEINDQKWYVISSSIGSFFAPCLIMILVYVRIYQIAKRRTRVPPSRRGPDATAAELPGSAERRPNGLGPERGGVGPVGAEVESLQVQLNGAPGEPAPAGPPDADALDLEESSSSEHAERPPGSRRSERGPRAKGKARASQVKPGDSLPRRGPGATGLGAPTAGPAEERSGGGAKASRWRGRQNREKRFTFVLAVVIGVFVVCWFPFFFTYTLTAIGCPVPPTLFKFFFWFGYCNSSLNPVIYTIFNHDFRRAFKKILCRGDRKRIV
T1 sequence (P18130 whole entry): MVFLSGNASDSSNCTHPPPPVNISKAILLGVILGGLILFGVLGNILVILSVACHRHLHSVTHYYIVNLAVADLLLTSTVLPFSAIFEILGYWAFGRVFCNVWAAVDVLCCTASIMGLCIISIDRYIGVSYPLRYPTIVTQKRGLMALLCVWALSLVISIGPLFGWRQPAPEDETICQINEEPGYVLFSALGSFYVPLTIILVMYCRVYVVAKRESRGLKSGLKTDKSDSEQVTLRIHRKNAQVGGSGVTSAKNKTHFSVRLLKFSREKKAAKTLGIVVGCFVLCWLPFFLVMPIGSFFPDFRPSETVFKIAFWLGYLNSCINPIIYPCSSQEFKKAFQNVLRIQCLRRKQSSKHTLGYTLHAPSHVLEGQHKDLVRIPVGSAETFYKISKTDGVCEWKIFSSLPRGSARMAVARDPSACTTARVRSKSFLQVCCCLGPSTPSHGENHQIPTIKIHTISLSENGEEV

[5] = molecular target: Adrenergic receptor alpha; assay: In vitro binding affinity towards alpha-adreno ceptor of rat forebrain using [3H]prazosin
Outline: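 Rat forebrain membranes, [3H]prazosin binding by the Greengrass and Bremner procedure, with ascorbic acid omitted from the incubation medium. Drugs are tested in triplicate over a wide concentration range in a single experiment.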

[6] = molecular target: T1, Cerebral cortex alpha adrenergic receptor; assay: In vitro binding affinity towards alpha-adrenoceptor of calf cortex membrane Site A using [3H]clonidine
[7] = molecular target: serotonin (5-HT) receptor (Bos taurus); assay: In vitro binding affinity of serotonin receptor by interacting with high affinity, [3H]serotonin from calf caudate nucleus
[8] = as §1
Mus musculus [9] = assay: In vivo central presynaptic alpha-blockade using [3H]rauwolscine (injected iv 20 min later and the mice were sacrificed at 35 min); settings: read-out: ID50
Mus musculus [10] = species on record: Mus musculus; assay: Antidepressant potential (duration) by using the behavioral despair model; format: functional
Rattus norvegicus [11] = assay: In vivo determination of MHPG-SO4 level in rat whole brain at a dose 30 mg/kg ip administration; format: functional; settings: route intraperitoneal
Outline: (§4)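 Rats were given the test agent or vehicle ip as a suspension in corn starch. They were killed 2 h later, and MHPG-SO₄ was measured in whole brain in μg/g ± SE and as % of vehicle control. Five rats were used per experiment.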

Rattus norvegicus [12] = assay: In vivo determination of MHPG-SO4 level in rat whole brain at a dose 0 mg/kg ip administration; format: functional; settings: route intraperitoneal; outline: as §4
Rattus norvegicus [13] = assay: In vivo determination of MHPG-SO4 level in rat whole brain at a dose 30 mg/kg ip administration (5 rats); format: functional; settings: route intraperitoneal; outline: as §4
Mus musculus [14] = assay: In vivo central presynaptic alpha-blockade using [3H]rauwolscine in mice (injected iv 20 min later and the mice were sacrificed at 35 min); format: functional; settings: read-out: ID50 (the source's name); outline: as §2
Mus musculus [15] = assay: In vivo Antagonism (ip) of 0.1 mg/kg clonidine-induced analgesia (po) determined in phenylquinone-induced writhing assay at a dose of 30 mg/kg dose; the ratio is 4/10; format: functional, organism-based; outline: as §3
Rattus norvegicus [16] = assay: In vivo determination of MHPG-SO4 level in rat whole brain at a dose 10 mg/kg intraperitoneal administration; format: functional
Outline: (§5)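 Rats, five per experiment, receive test agent ip as a corn starch suspension and are sacrificed 2 h later. Whole-brain MHPG-SO4 (μg/g) is measured by the Meek and Neff procedure and expressed as a percentage of control, ± SE.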

Rattus norvegicus [17] = assay: In vivo determination of MHPG-SO4 level in rat whole brain at a dose 20 mg/kg intraperitoneal administration; format: functional; outline: as §5
Rattus norvegicus [18] = assay: In vivo determination of MHPG-SO4 level in rat whole brain at a dose 3 0 mg/kg ip administration; format: functional; settings: route intraperitoneal; outline: as §5
Rattus norvegicus [19] = assay: In vivo determination of MHPG-SO4 level in rat whole brain at a dose 0 mg/kg intraperitoneal administration; format: functional; outline: as §5
Rattus norvegicus [20] = assay: In vivo determination of MHPG-SO4 level in rat whole brain at a dose 10 mg/kg ip administration (5 rats); format: functional; settings: route intraperitoneal; outline: as §5
Rattus norvegicus [21] = assay: In vivo determination of MHPG-SO4 level in rat whole brain at a dose 20 mg/kg ip administration (5 rats); format: functional; settings: route intraperitoneal; outline: as §5
[22] = molecular target: serotonin (5-HT) receptor (Bos taurus)

IC50 [1]: 0.09 µM | IC50 (Histamine H2 receptor): 7.2 µM | IC50 [4]: 0.003 µM | IC50 [5]: 0.3 µM | IC50 [6]: 0.002 µM | IC50 [7]: 0.1 µM
SMILES: CN1CCN2c3ccccc3Cc3sccc3C2C1 (stereo unspecified)
ED50 (Mus musculus [2]): 2.7 mg/kg | Antagonism (Mus musculus [3]): Partially active

SMILES: CN1CCN2c3ccccc3Cc3ccccc3C2C1.Cl (stereo unspecified) [MIANSERIN HYDROCHLORIDE]
IC50 [8]: 0.19 µM | IC50 (Histamine H2 receptor): 3.8 µM | ED50 (Mus musculus [9]): 3.7 mg/kg | Duration (Mus musculus [10]): 186 s | MHPG SO4 (Rattus norvegicus [11]): 0.19 µg/g | MHPG_SO4 (Rattus norvegicus [12]): 0.11 µg/g | Control (Rattus norvegicus [13]): 180%

IC50 [1]: 0.28 µM | IC50 (Histamine H2 receptor): 19 µM | IC50 [4]: 0.003 µM | IC50 [5]: 1.4 µM | IC50 [6]: 0.003 µM | IC50 [22]: 0.5 µM
SMILES: CN1CCN2c3ccccc3Cc3ccsc3C2C1 (stereo unspecified)
ED50 (Mus musculus [14]): 3.3 mg/kg | Duration (Mus musculus [10]): 185 s | Antagonism (Mus musculus [15]): Partially active | MHPG_SO4 (Rattus norvegicus [16]): 0.15 µg/g | MHPG SO4 (Rattus norvegicus [17]): 0.21 µg/g | MHPG SO4 (Rattus norvegicus [18]): 0.27 µg/g | MHPG_SO4 (Rattus norvegicus [19]): 0.11 µg/g | Control (Rattus norvegicus [20]): 136% | Control (Rattus norvegicus [21]): 191% | Control (Rattus norvegicus [13]): 245%
